Tests used:
Assay type in all cases: cell-based
L858R EGFR = L858R EGFR (Homo sapiens, UniProt P00533, L858R); assay: L858R EGFR degradation, immunoblot in H3255 cells; conditions: 24 hours
Outline: (§1)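 Cells cultured in RPMI-1640 with 10% FBS and 1% penicillin-streptomycin at 37°C, 5% CO2. They were treated for 24 hours with increasing concentrations of a gefitinib-based PROTAC. Cells were lysed in Tris pH 7.5/NP-40/deoxycholate buffer with phosphatase and protease inhibitors, then cleared at 16,000 × g. Protein was normalised by BCA, resolved by 8% SDS-PAGE, blotted to nitrocellulose, detected by ECL and quantified by densitometry.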

EGFR = EGFR (Homo sapiens, UniProt P00533); assay: EGFR degradation, immunoblot of treated cells; conditions: Figure S2, cell line not given
exon 19 del EGFR = exon 19 del EGFR (Homo sapiens, UniProt P00533, DEL746-750); assay: Exon 19 deletion EGFR degradation, immunoblot in HCC827 cells; conditions: 24 hours
Outline: as §1

## COc1cc2ncnc(Nc3ccc(F)c(Cl)c3)c2cc1OCCCCCOCCOCCC(=O)N[C@H](C(=O)N1C[C@H](O)C[C@H]1C(=O)NCc1ccc(-c2scnc2C)cc1)C(C)(C)C [Compound 3]
L858R EGFR
  degradation of L858R EGFR: enabled the degradation
EGFR
  WT EGFR degradation: sparing the WT EGFR
Exon 19 del EGFR
  degradation of exon-19 deletion EGFR: enabled the degradation

— PMC5831399 (Cell chemical biology, 2017)
